Bioassay records from PubChem.
NR2E3 ag-1 = NR2E3 (human) agonism | Q9Y5X4 | GST-NR2E3/biotin-RetCOR TR-FRET, 1536-well | inhibition of corepressor binding, % at 4.78 µM | 320,000 tested, 0.12% active;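 active = percent inhibition above the cutoff of mean plus 3 SD of all tested compounds, set per screening campaign, cut at about 20% in these data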;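 note: 0% = DMSO wells and 100% = biotin wells as full block of FRET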
Target sequence (Q9Y5X4 whole entry, looked up): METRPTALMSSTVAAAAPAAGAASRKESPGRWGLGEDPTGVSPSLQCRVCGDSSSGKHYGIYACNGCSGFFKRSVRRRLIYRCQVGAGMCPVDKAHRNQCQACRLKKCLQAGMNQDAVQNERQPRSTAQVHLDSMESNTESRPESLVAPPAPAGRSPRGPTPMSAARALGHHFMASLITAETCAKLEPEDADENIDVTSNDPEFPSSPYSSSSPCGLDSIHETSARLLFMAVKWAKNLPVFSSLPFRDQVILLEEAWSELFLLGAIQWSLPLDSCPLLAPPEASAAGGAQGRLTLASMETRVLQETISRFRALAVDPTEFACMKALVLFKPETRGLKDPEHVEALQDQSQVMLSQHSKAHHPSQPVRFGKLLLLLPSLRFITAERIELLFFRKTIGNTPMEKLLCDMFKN
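system = GST-tagged NR2E3 plus biotinylated RetCOR corepressor | input = 1.35 nM GST-NR2E3 | also added = 7 nM biotin-RetCOR | schedule = 5 h incubation at 4 °C | measured by = TR-FRET with europium anti-GST and streptavidin-D2, 340 nm excitation | read-out = percent loss of FRET ratio relative to control wells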
NR2E3 ag-2 = human photoreceptor-specific nuclear receptor agonism; CHO-S Gal4-NCOR/VP16-NR2E3 two-hybrid, luciferase; inhibition of corepressor binding, % at 3.98 µM; 360,000 tested, 0.35% active; Q9Y5X4;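 active = inhibition above the mean of all tested compounds plus 3 SD, cut at about 70% in these data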;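 note: 0% = DMSO with NR2E3 transfected cells and 100% = cells lacking NR2E3 construct; higher means lower luciferase signal from less NR2E3 corepressor binding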
Rev-erbA mod = modulates human Rev-erb alpha binding to DNA; 370,000 tested, 0.79% active; P20393; activity, % at 10 µM; Rev-erbα–FITC-DNA binding, fluorescence polarization, 90 min; AID 1259318;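 active = activity above about 14%, limit read from the data; passing the limit was not always enough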;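 note: 0% = DMSO wells with 35 nM protein and 100% = DMSO wells with 750 nM protein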
PG9 binder = binds the HIV-1 gp120 antibody PG9; TR-FRET gp120-PG9 antibody binding; inhibition, % at 6.7 µM; 360,000 tested, 0.43% active; in the data active = inhibition above about 8.5%
Rev-erbA confirm = confirmation of modulators of human Rev-erb alpha DNA binding | shares compounds with Rev-erbA mod | Rev-erb alpha FITC-DNA binding, fluorescence polarization, 90 min | activation, % at 25 µM | 3,000 tested, 61% active | AID 1259319;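 active = activation at or above a set limit, or at least 3 SD above the negative control mean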;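 note: 0% = 35 nM protein with DMSO and 100% = 750 nM protein high control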
RORg counter = affects RORgamma DNA binding in a Rev-erb alpha counter-screen. shares compounds with Rev-erbA mod. purified RORgamma protein-FITC-DNA binding, fluorescence polarization. IC50, µM. 910 tested, 8% active;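 active = Compounds whose fitted half-maximal concentration for disrupting protein-DNA binding is below 10 micromolar; the record names Rev-erb in its text, so the target is in doubt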
* marks the source's active call; other numbers are inactive results; i = inactive; . = no result shown; ! = repeats disagree. Rows were chosen to be rich in hits. Some 1.5% of all compounds tested hit in one or more screens of this group.

SMILES	NR2E3 ag-1	NR2E3 ag-2	Rev-erbA mod	PG9 binder	Rev-erbA confirm	others
COC(=O)c1ccccc1NC(=O)COC(=O)c1ccccc1N=Nc1ccc(N(C)C)cc1	-6	-9	26*	-3	29*
O=C(c1ccccc1)c1nn(-c2ccc(Cl)cc2)cc1C(=O)c1cc2ccccc2oc1=O	4	-13	34*	-1	-8
OC(c1ccccc1)c1nc(-c2ccc(F)c(Cl)c2)cs1 (stereo not given)	.	-29	16*	0	-1
Fc1ccc(CSc2ncnc3c2oc2ccccc23)cc1	-1	-2	290*	2	284*	RORg counter=>40
O=C(Nc1ccc(Br)cc1F)c1ccc2nsnc2c1	-2	-24	31*	1	22*
Cc1cc(N(CCO)CCO)ccc1N=Nc1cc(F)ccc1F	-1	-53	54*	-1	29*
CCN1C(=O)/C(=C2/C=Cc3cc(C)ccc3N2CC)N(C)C1=S	-17	-16	-2	-23	.
CCC[C@@H]1C[C@@H](C(=O)N[C@H]([C@H]2O[C@H](SC)[C@H](O)[C@@H](O)[C@H]2O)[C@H](C)O)N(C)C1	.	.	-4	.	.
COc1ccc(NC(=O)CSc2nc3cccnc3n2C)cc1	-3	10	-3	1	.
COc1ccc2oc(=O)c(C(=O)NCc3ccccc3)cc2c1	3	-16	14	0	.
COc1ccc(C(=O)N=c2sc3ccccc3n2C)cc1	2	-157	52*	2	23*
Cc1ccc(OCc2cc(C(=O)N(C)Cc3cnn(C)c3)no2)cc1C	.	-50	-4	0	.
Cc1nn(C)c(C)c1N1C(=O)c2cccc3c(N)ccc(c23)C1=O	-7	-19	175*	-9	157*	RORg counter=1.8*
COc1ccc(C)c2sc(=NC(=O)c3cccc(N4C(=O)CCC4=O)c3)n(C)c12	0	-15	43*	-2	23*
CSc1nc2cc(C)nn2c(-c2ccccc2)c1C#N	5	-27	26*	-1	10
CSC1=C(C#N)C(c2ccccc2C)C(C#N)=C(N)N1 (stereo not given)	0	-5	27*	-3	14
CCOC(=O)c1ccc(NC(=O)c2nc[nH]c2C(=O)N[C@@H](CC(C)C)C(=O)OCc2ccccc2)cc1	1	-21	3	1	.
Cc1nn2c(N3CCOCC3)cc(C(C)(C)C)nc2c1-c1ccc(Cl)cc1	.	10	30*	0	-5
COc1ccc(C)c2sc(=NC(=O)c3ccc(C(C)=O)cc3)n(C)c12	-1	-86	5	1	.
COCCN1C(=O)/C(=C/c2ccc(N3CCCC3)cc2C)SC1=S	0	-37	25*	1	39*	RORg counter=>40
COc1ccc(-c2ccc(C#N)c(SCC(=O)Nc3sc4c(c3C#N)CCC4)n2)cc1OC	1	0	40*	0	24*
Cc1ccccc1OCCCc1c(C)n[nH]c1C	0	0	-1	-4	.
COc1cccc(CNC2CCC23CCC(C)CC3)c1 (stereo not given)	.	.	-8	.	.
COC(=O)[C@H]1C[C@@]2(c3ccccc3)c3ccccc3N(S(=O)(=O)c3ccccc3)[C@H]2N1	.	.	-3	.	.
COc1ccc(C(=O)Nc2sc3c(c2C#N)CCN(C(C)=O)C3)cc1	1	-15	-1	-1	.
SMILES	NR2E3 ag-1	NR2E3 ag-2	Rev-erbA mod	PG9 binder	Rev-erbA confirm	others
COc1ccc(NC(=O)C2CCN(S(=O)(=O)c3ccc4c(c3)NC(=O)C(C)S4)CC2)cc1 (stereo not given)	0	4	-2	0	.
Cc1ccc(-n2c(SCC(=O)Nc3ccc(S(=O)(=O)Nc4cc(C)nc(C)n4)cc3)nnc2-c2ccc(C(C)(C)C)cc2)cc1	.	.	6	.	.
O=C(NN1C(=O)/C(=C\c2ccc(O)c([N+](=O)[O-])c2)SC1=S)c1ccccc1Cl	0	-1	28*	-1	15
Nc1nc(-c2ccccc2)c(N=Nc2cccc3ccccc23)s1	-1	-22	0	0	.
COc1ccc(-c2cc(C(F)(F)F)c(C#N)c(SCC(=O)Nc3ccccc3C#N)n2)cc1	0	.	.	.	.
COc1cc2oc(=O)c3c(c2cc1OCC(=O)c1c(C)n(C)c2ccccc12)CCCC3	-4	-3	36*	-1	-12
Cc1ccc2nc(/C(C#N)=C/c3ccc(-c4ccccc4C(=O)O)o3)[nH]c2c1	-3	-33	41*	-18	31*	RORg counter=>40
CCc1ccccc1N(C)S(=O)(=O)c1ccc2[nH]cc(C(=O)N3CCc4ccccc43)c(=O)c2c1	5	13	45*	0	27*
Cc1ccccc1NC(=O)COC(=O)c1ccc2c(c1)OCCO2	.	-12	1	0	.
CC(=O)Nc1ccc(Nc2cc(C)nc3c(-c4ccc(Cl)cc4)c(C)nn23)cc1	-1	-10	19*	0	7
O=S(=O)(O)c1ccccc1O	.	.	-3	.	.
CN(C)c1ccc(C=NN2C(=O)CSC2=S)c(Cl)c1	.	3	22*	-2	-3
Cc1ccc(-n2nc3ccc(NC(=O)c4ccco4)cc3n2)cc1	1	-68	2	0	.
CCN(c1ccccc1)S(=O)(=O)c1ccc(C(=O)N(C)Cc2cccs2)cc1	.	25	4	2	.
CCOc1ccc2cc(C#N)c(SCC(=O)NC(C)CC)nc2c1 (stereo not given)	2	.	.	.	.
CC1(C)Cc2c(c(N3CCCC3)nc3sc(C(=O)Nc4ccccc4)c(N)c23)CO1	-1	-124	50*	1	44*	RORg counter=i
c1ccc(Sc2cnc3ccccc3n2)cc1	3	-27	20*	4	22*
CC1=C(C(=O)OC2CCCCCCC2)C(c2cc3c(cc2Br)OCO3)CC(=O)N1 (stereo not given)	-3	14	23*	1	30*
O=S1(=O)CC2c3ccccc3CN2CN1Cc1ccccc1 (stereo not given)	.	.	2	.	.
COc1ccccc1C(=O)NNC(=O)c1cccc(Cl)c1	2	-84	29*	0	9
CCCCCOc1ccc(NC(=O)CSc2cccc3cccnc23)cc1	2	7	46*	-2	39*	RORg counter=1.4*
CN(C)/C=N/c1ncc(C(=O)c2ccc(-c3ccccc3)cc2)s1	4	-50	17*	2	10
CCOC(=O)/C(C#N)=C/Nc1ccsc1C(=O)OC	-4	12	22*	1	11
Cc1ccc(NS(=O)(=O)c2c(C)nc3sccn3c2=O)cc1	1	-16	-4	0	.
NC(=O)c1c(NC(=O)CSc2nc3c(c(C(F)(F)F)n2)CCc2ccccc2-3)sc2c1CCCC2	-1	-5	13	.	.
C=CCn1c(-c2ccc(S(=O)(=O)N3CCOCC3)cc2)csc1=Nc1ccccc1	0	23	-1	0	.
CCCC[C@H]1C2CC(OC(=O)Nc3ccc(C)cc3)C(C2)[C@H]2CCCCN21 (stereo not given in full)	.	.	4	.	.
